Tests used:
A549 [1] = assay: Cytotoxicity against human A549 cells assessed as inhibition of cell proliferation after 72 hrs by SRB assay; assay type: functional, cell-based; settings: A549, 72 h
Summary of the method: (§1)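 SRB assay. Cells were seeded, cultured overnight, then exposed to a gradient of agent concentrations for 72 h. Absorbance was read at 560 nm.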

[2] = Cytotoxicity against human KB/VCR cells assessed as inhibition of cell proliferation after 72 hrs by SRB assay; assay type: functional, cell-based; summary of the method: as §1
[3] = Cytotoxicity against human KB cells assessed as inhibition of cell proliferation after 72 hrs by SRB assay; assay type: functional, cell-based; summary of the method: as §1
L1210 = assay: Cytotoxicity against mouse L1210 cells by MTT assay; assay type: functional, cell-based
A549 [4] = assay: Selectivity index, ratio of IC50 for human A549 cells to IC50 for human KB cells; assay type: functional
KB [5] = assay: Selectivity index, ratio of IC50 for human KB/VCR cells to IC50 for human KB cells; assay type: functional
A549 [6] = assay: Potency index, ratio of IC50 for artemisinin to IC50 for test compound against human A549 cells; assay type: functional
[7] = Potency index, ratio of IC50 for artemisinin to IC50 for test compound against human KB/VCR cells; assay type: functional
KB [8] = assay: Potency index, ratio of IC50 for artemisinin to IC50 for test compound against human KB cells; assay type: functional
HepG2 = assay: Cytotoxicity against human HepG2 cells by MTT assay; assay type: functional, cell-based

Structure (SMILES) | IC50 (A549 [1]) [µM] | IC50 [2] [µM] | IC50 [3] [µM] | other results
COc1ccc2c(c1)CCN1O[C@@]3(C[C@H]21)[C@@H](OCCN1CCN(C)CC1)O[C@@H]1O[C@@]2(C)CC[C@H]4[C@H](C)CC[C@@H]3[C@@]14OO2 | > 20 | 16.9 | 17.9 | 
COc1ccc2c(c1)CCN1O[C@@]3(C[C@H]21)[C@H](F)O[C@@H]1O[C@@]2(C)CC[C@H]4[C@H](C)CC[C@@H]3[C@@]14OO2 |  | > 20 | > 20 | 
COc1ccc2c(c1)CCN1O[C@@]3(C[C@H]21)C(=O)O[C@@H]1O[C@@]2(C)CC[C@H]4[C@H](C)CC[C@@H]3[C@@]14O2 |  | 13.4 | 15.4 | 
COc1ccc(C2=NO[C@@]3(C2)C(=O)O[C@@H]2O[C@@]4(C)CC[C@H]5[C@H](C)CC[C@@H]3[C@@]25OO4)cc1OC | > 20 | > 20 | > 20 | 
C[C@@H]1CC[C@@H]2[C@]34OO[C@](C)(CC[C@@H]13)O[C@H]4OC(=O)[C@@]21CC(c2c(Cl)cccc2Cl)=NO1 | > 20 | > 20 | > 20 | 
COc1cc2c(cc1OC)[C@H]1C[C@]3(ON1CC2)C(=O)O[C@@H]1O[C@@]2(C)CC[C@H]4[C@H](C)CC[C@@H]3[C@@]14OO2 | 4.69 | 2.35 | 2.53 | 
COc1ccc(C2=NO[C@@]3(C2)C(=O)O[C@@H]2O[C@@]4(C)CC[C@H]5[C@H](C)CC[C@@H]3[C@@]25OO4)cc1 | > 20 | > 20 | > 20 | 
CO[C@@H]1O[C@@H]2O[C@@]3(C)CC[C@H]4[C@H](C)CC[C@@H]([C@]15CC(c1c(Cl)cccc1Cl)=NO5)[C@@]24OO3 | > 20 | > 20 | > 20 | 
COc1ccc2c(c1)CCN1O[C@@]3(C[C@H]21)[C@@H](F)O[C@@H]1O[C@@]2(C)CC[C@H]4[C@H](C)CC[C@@H]3[C@@]14OO2 |  | > 20 | > 20 | 
C[C@@H]1CC[C@H]2[C@@H](C)C(=O)O[C@@H]3O[C@@]4(C)CC[C@@H]1[C@]32OO4 [ARTEMISININ] | > 20 | > 20 | > 20 | 
C[C@@H]1CC[C@@H]2[C@]34OO[C@](C)(CC[C@@H]13)O[C@H]4OC(=O)[C@@]21CC(c2ccccc2)=NO1 | > 20 | > 20 | > 20 | 
C[C@@H]1CC[C@@H]2[C@]34OO[C@](C)(CC[C@@H]13)O[C@H]4OC(=O)[C@@]21C[C@H]2c3ccccc3CCN2O1 |  | > 20 | > 20 | 
CO[C@H]1O[C@@H]2O[C@@]3(C)CC[C@H]4[C@H](C)CC[C@@H]([C@]15CC(c1ccc(Cl)cc1)=NO5)[C@@]24OO3 |  | > 20 | > 20 | 
CCO[C@@H]1O[C@@H]2O[C@@]3(C)CC[C@H]4[C@H](C)CC[C@@H]([C@]15C[C@@H]1c6ccc(OC)cc6CCN1O5)[C@@]24OO3 | > 20 | > 20 | > 20 | 
C[C@@H]1CC[C@@H]2[C@]34OO[C@](C)(CC[C@@H]13)O[C@H]4OC(=O)[C@@]21C[C@@H]2COCCN2O1 |  | > 20 | > 20 | 
C[C@@H]1CC[C@@H]2[C@]34OO[C@](C)(CC[C@@H]13)O[C@H]4OC(=O)[C@@]21C[C@@H]2CCCN2O1 | 10.5 | 3.35 | 2.34 | 
COc1ccc2c(c1)CCN1O[C@@]3(C[C@H]21)[C@@H](OC)O[C@@H]1O[C@@]2(C)CC[C@H]4[C@H](C)CC[C@@H]3[C@@]14OO2 | > 20 | > 20 | > 20 | 

Structure (SMILES) | IC50 (A549 [1]) [µM] | IC50 [2] [µM] | IC50 [3] [µM] | other results
CO[C@H]1O[C@@H]2O[C@@]3(C)CC[C@H]4[C@H](C)CC[C@@H]([C@]15CC(c1c(Cl)cccc1Cl)=NO5)[C@@]24OO3 | 14.4 | 5.06 | 5.29 | 
COC(=O)c1ccc(C2=NO[C@@]3(C2)C(=O)O[C@@H]2O[C@@]4(C)CC[C@H]5[C@H](C)CC[C@@H]3[C@@]25OO4)cc1 |  | > 20 | > 20 | 
CCO[C@H]1O[C@@H]2O[C@@]3(C)CC[C@H]4[C@H](C)CC[C@@H]([C@]15C[C@@H]1c6ccc(OC)cc6CCN1O5)[C@@]24OO3 | > 20 | > 20 | > 20 | 
COc1ccc2c(c1)CCN1O[C@@]3(C[C@@H]21)C(=O)O[C@@H]1O[C@@]2(C)CC[C@H]4[C@H](C)CC[C@@H]3[C@@]14OO2 |  | > 20 | > 20 | 
COc1ccc2c(c1)CCN1O[C@@]3(C[C@@H]21)C(=O)O[C@@H]1O[C@@]2(C)CC[C@H]4[C@H](C)CC[C@@H]3[C@@]14O2 |  | > 20 | > 20 | 
C[C@H]1[C@@H](O[C@H](C#N)c2ccc(Br)cc2)O[C@@H]2O[C@@]3(C)CC[C@H]4[C@H](C)CC[C@@H]1[C@@]24OO3 |  |  |  | IC50 (L1210): 0.01 µM
C[C@@H]1CC[C@@H]2[C@]34OO[C@](C)(CC[C@@H]13)O[C@H]4OC(=O)[C@@]21C[C@@H]2c3ccccc3CCN2O1 | 9.93 | 14 | 2.91 | Ratio IC50 (A549 [4]): 3; Ratio IC50 (KB [5]): 3
CO[C@@H]1O[C@@H]2O[C@@]3(C)CC[C@H]4[C@H](C)CC[C@@H]([C@]15CC(c1ccc(Cl)cc1)=NO5)[C@@]24OO3 |  | > 20 | > 20 | 
CC[C@]1(O)C[C@H]2CN(CCc3c([nH]c4ccccc34)[C@@](C(=O)OC)(c3cc4c(cc3OC)N(C=O)[C@H]3[C@@](O)(C(=O)OC)[C@H](OC(C)=O)[C@]5(CC)C=CCN6CC[C@]43[C@@H]65)C2)C1 [VINCRISTINE] | 0.0368 | 0.387 | 0.00087 | 
C[C@@H]1CC[C@@H]2[C@]34OO[C@](C)(CC[C@@H]13)O[C@H]4OC(=O)[C@@]21CC(c2ccc(Cl)cc2)=NO1 | > 20 | 14 | 13.9 | 
COc1cc2c(cc1OC)[C@@H]1C[C@]3(ON1CC2)C(=O)O[C@@H]1O[C@@]2(C)CC[C@H]4[C@H](C)CC[C@@H]3[C@@]14OO2 | > 20 | > 20 | > 20 | 
COc1cc(C2=NO[C@@]3(C2)C(=O)O[C@@H]2O[C@@]4(C)CC[C@H]5[C@H](C)CC[C@@H]3[C@@]25OO4)cc(OC)c1OC | > 20 | > 20 | > 20 | 
COc1ccc2c(c1)CCN1O[C@@]3(C[C@H]21)[C@H](OC)O[C@@H]1O[C@@]2(C)CC[C@H]4[C@H](C)CC[C@@H]3[C@@]14OO2 | > 20 | > 20 | > 20 | 
COc1ccc2c(c1)CCN1O[C@@]3(C[C@H]21)C(=O)O[C@@H]1O[C@@]2(C)CC[C@H]4[C@H](C)CC[C@@H]3[C@@]14OO2 | 5.01 | 3.16 | 1.47 | Ratio IC50 (A549 [6]): 4; Ratio IC50 [7]: 4; Ratio IC50 (KB [8]): 4
CCCCCCCCCCCCCCNC(=O)C[C@H]1O[C@@H]2O[C@@]3(C)CC[C@H]4[C@H](C)CC[C@@H]([C@H]1C)[C@@]24OO3 |  |  |  | IC50 (HepG2): 0.46 µM
COc1ccc2c(c1)CCN1O[C@@]3(C[C@H]21)[C@@H](OCCN1CCOCC1)O[C@@H]1O[C@@]2(C)CC[C@H]4[C@H](C)CC[C@@H]3[C@@]14OO2 | > 20 | > 20 | > 20 | 
